# Bioassay records deposited in PubChem by several laboratories.
# TPT1 inh: inhibitors of Candida albicans tRNA 2'-phosphotransferase TPT1; recombinant caTPT1, FP RNA substrate dephosphorylation; inhibition, % at 5 µM; actives 0.81% (n = 300,000); AID 1962;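 active = inhibition above the mean of all tested compounds plus 3 SD, set per screening campaign, cut at about 24% in these data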;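 note: plate controls were DMSO alone for no effect and ferristatin control at 100 nM for full effect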
# CSN deneddyl inh: blocks human CSN-mediated cullin deneddylation; Purified CSN, SCF-Nedd8-OG deneddylation, fluorescence polarization; inhibition, % at 12.5 µM; actives 0.38% (n = 360,000); AID 651999;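 active = pattern-corrected inhibition above about 35%, with an unprinted fluorescence ratio check between 0.5 and 1.5, limit read from the data, passing the limit was not always enough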;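 note: 0% = enzyme with substrate and 100% = substrate without enzyme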
# Target sequence (Q92905 whole entry, looked up, one chain of several): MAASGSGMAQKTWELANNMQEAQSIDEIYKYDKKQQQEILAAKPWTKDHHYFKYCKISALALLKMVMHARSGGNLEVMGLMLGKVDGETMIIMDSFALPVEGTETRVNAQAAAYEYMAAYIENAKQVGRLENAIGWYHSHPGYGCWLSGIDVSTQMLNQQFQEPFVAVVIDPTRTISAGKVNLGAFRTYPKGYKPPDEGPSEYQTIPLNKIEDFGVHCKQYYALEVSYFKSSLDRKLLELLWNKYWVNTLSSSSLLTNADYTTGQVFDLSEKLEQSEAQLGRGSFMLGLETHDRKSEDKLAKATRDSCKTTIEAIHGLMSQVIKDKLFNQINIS
#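 Assay system: purified human Csn5 enzyme expressed in HEK293T cells; Input: 0.24 nM Csn5 enzyme, final concentration; Reagent: 10 nM SCFSkp2-Nedd8OG; Compound dosing: 12.5 µM single point; Times: reaction 90 min, room temperature; Technique: fluorescence polarization readout.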
# HNF4A DNA FP: change in binding of human HNF4 alpha to DNA; P41235; HNF4a-FITC DNA binding, fluorescence polarization, 1 h; activity change, % at 10 µM; actives 0.3% (n = 360,000); in the data active = activity change above about 30%, passing the limit was not always enough
# PKA-R1A act: activators of PKA-R1A complex | P00514+P68181 | PKA-R1A dissociation, Cy5-IP20 fluorescence polarization; scaled: DMSO 0%, 113 µM cGMP 100% | activation, % at 11.4 µM | actives 0.083% (n = 340,000);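 active = percent activation above the mean of all tested compounds plus 3 SD, cut at about 19% in these data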;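 note: higher means more PKAc released from R1A so a rise in polarization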
# Rpn11 block: blocks the human proteasome subunit Rpn11; O00487; human 26S proteasome, Ub4-pepOG fluorescence polarization; 20S core pre-blocked with epoxomicin; calls only at 20 µM; actives 0.59% (n = 360,000);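 active = inhibition at 20 µM, scaled to each plate's controls, above about 33%, limit read from the data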
# Target sequence (O00487 whole entry, looked up): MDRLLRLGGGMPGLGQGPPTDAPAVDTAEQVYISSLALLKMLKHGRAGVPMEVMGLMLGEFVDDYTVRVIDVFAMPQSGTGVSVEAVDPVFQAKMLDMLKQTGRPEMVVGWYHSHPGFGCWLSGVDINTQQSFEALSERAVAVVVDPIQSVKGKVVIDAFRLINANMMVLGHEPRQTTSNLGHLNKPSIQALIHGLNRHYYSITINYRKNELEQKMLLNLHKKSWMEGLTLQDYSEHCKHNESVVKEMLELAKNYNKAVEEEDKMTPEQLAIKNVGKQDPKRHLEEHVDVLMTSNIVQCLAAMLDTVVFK
# PKA-R2B activ: activates the human PKA-R2B holoenzyme complex. PKA-R2B holoenzyme dissociation, Cy5-IP20 fluorescence polarization; R2B truncated from residue 108, S112A mutant; 0% DMSO only, 100% 113 µM cGMP. actives 0.079% (n = 340,000). activation, % at 11.4 µM. P22694+P31323;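 active = activation above a cutoff set at the mean over all compounds plus 3 SD, cut at about 18% in these data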;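 note: higher means more holoenzyme dissociation and a rise in polarization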
# TPT1 inh confirm: confirmation of Candida albicans TPT1 inhibitors; actives 74% (n = 2,400); inhibition, % at 5 µM; shares compounds with TPT1 inh; recombinant caTPT1, fluorescence polarization, RNase T1 coupled; AID 2149;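 active = inhibition above the primary screen limit, the mean inhibition of all tested compounds plus 3 SD, cut at about 25% in these data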
# RNase T1 inh: blocks Aspergillus oryzae RNase T1, a TPT1 counter-screen; actives 83% (n = 2,400); inhibition, % at 5 µM; shares compounds with TPT1 inh; AID 2153; RNase T1 cleavage, fluorescence polarization, 1536-well;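 active = inhibition above the solvent-only control well mean plus 3 SD, limit set per screening run, cut at about 23% in these data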;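 note: plate controls were DMSO wells with enzyme for no effect and wells without RNase T1 for full effect; inhibitors block cleavage so intact labeled substrate keeps polarization high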
# Rpn11 inh conf: Rpn11 inhibition confirmation, single concentration. shares compounds with Rpn11 block. purified human 26S proteasome, Ub4-pepOG fluorescence polarization; proteasome pretreated with epoxomicin. inhibition, % at 20 µM. actives 29% (n = 1,900). AID 602318
# MMP-2 counter-1: MMP-2 (human) inhibition counter-screen | shares compounds with Rpn11 block | actives 4% (n = 1,900) | AID 602330 | recombinant MMP-2, FRET peptide cleavage fluorescence | inhibition, % at 20 µM;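 note: human MMP-2 activated beforehand with APMA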
# Thrombin FP: counter-screen for RPN11 inhibitors: inhibition of bovine thrombin. AID 602333. actives 13% (n = 1,900). bovine thrombin cleavage of Ub4-pepOG, fluorescence polarization. inhibition, % at 20 µM. shares compounds with Rpn11 block;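 active = mean inhibition at least 40% at 20 µM, or signal 3 deviations below plate average, so some actives read negative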;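 note: plate controls were thrombin with DMSO for no effect and buffer wells lacking thrombin for full effect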
# CSN5 deneddyl: Csn5 (human) deneddylation inhibition, single-concentration validation. shares compounds with CSN deneddyl inh. Csn5 deneddylation of SCF-Nedd8OG, fluorescence polarization, 90 min. inhibition, % at 16.6 µM. actives 62% (n = 540); in the data active = inhibition above about 50%;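 note: 0% = DMSO with enzyme and 100% = no enzyme wells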
# MMP-2 counter-2: blocks human MMP-2 in a CSN deneddylation counter-screen | shares compounds with CSN deneddyl inh | recombinant MMP-2, FRET substrate fluorescence, 60 min | inhibition, % at 16.6 µM | actives 33% (n = 540);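 active = corrected plate-normalized z-score of 5 or more, or -5 or less, or inhibition of 15% or more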;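 note: plate controls were DMSO wells with enzyme for no effect and buffer wells lacking MMP-2 for full effect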
# Thrombin cntr: thrombin (bovine) inhibition, counter-screen for CSN hits; shares compounds with CSN deneddyl inh; bovine thrombin cleavage of Ub4-pepOG, fluorescence polarization; inhibition, % at 16.6 µM; actives 49% (n = 540); AID 720656;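 active = inhibition at or above a set limit, with a fluorescence interference ratio between 0.5 and a set maximum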
# * = called active by the depositor; i = inactive; / = not tested or not shown; + = active, no number. A selection: hits, their analogues and other compounds. The true share with any hit is near 1.6%. Cut-off read from the data, not from the text of the source, unless noted: active = inhibition above about 40%; inactive = the rest.
SMILES,TPT1 inh,CSN deneddyl inh,HNF4A DNA FP,PKA-R1A act,Rpn11 block,PKA-R2B activ,TPT1 inh confirm,RNase T1 inh,CSN5 deneddyl,MMP-2 counter-2,Thrombin cntr,others
CCCCOCCCNC(=O)C[C@@H]1C[C@@]2(C(=O)OCC)CCC=C2N(Cc2ccco2)C1=O,/,0,3,/,/,/,/,/,/,/,/,
COc1ccc(N=C2NC(=O)/C(=C/c3ccc(O)c(OC)c3)S2)cc1,32*,37*,23,-2,+,-2,44*,52*,64*,0,35*,Rpn11 inh conf=49*;MMP-2 counter-1=2;Thrombin FP=68*
CCN(CC)S(=O)(=O)c1cccc(C(=O)N/N=C(\C)c2ccc(O)cc2O)c1,89*,37*,27,-2,/,-7,140*,129*,92*,-27*,79*,
O=C(CCN1C(=O)/C(=C\c2ccco2)SC1=S)Nc1ccc(C(=O)O)c(O)c1,25*,57*,-20,-9,+,-1,11,15,72*,14,1,Rpn11 inh conf=23;MMP-2 counter-1=26;Thrombin FP=22
Cc1cc(C)nc(NS(=O)(=O)c2ccc(NS(=O)(=O)c3ccsc3)cc2)n1,1,0,-1,/,i,/,/,/,/,/,/,
O=C1/C(=C\c2ccco2)CCC/C1=C\c1ccco1,55*,39*,62,4,/,-5,65*,72*,66*,6,53*,
CCOc1ccc(NC(=O)/C(C#N)=C/c2ccc(N3CCCC3)c(C)c2)cc1,83*,46*,74,-5,/,2,83*,89*,99*,0,25*,
CCCN1C=CC(=CC=C(C#N)C#N)C=C1,144*,83*,121,-6,/,-4,165*,161*,23,5,83*,
N#C/C(=C\c1ccc(N2CCOCC2)o1)C(=O)NCCc1ccccc1,+,98*,188,-8,/,2,181*,171*,+,-19,-5,
C#CCN1C(=O)S/C(=C/C=C/c2ccc(N(C)C)cc2)C1=O,87*,59*,78*,-6,/,12,77*,81*,54*,-69*,71*,
CCCCC1CCC(C(=O)N(CCOC)c2c(N)n(CC(C)C)c(=O)[nH]c2=O)CC1 (stereo unspecified),/,-4,0,-2,i,0,/,/,/,/,/,
COc1ccc(-n2c(N)c(C(=O)NCC3CCCO3)c3nc4ccccc4nc32)c(OC)c1 (stereo unspecified),0,2,3,-9,i,-2,/,/,/,/,/,
CCOc1c(OC(C)=O)ccc(/C=C/c2ccc3cccc(OC(C)=O)c3n2)c1[N+](=O)[O-],-1,4,-1,-8,i,-9,/,/,/,/,/,
N#Cc1cccc(NC(=O)Cn2cnc(S(=O)(=O)N3CCCCC3)c2)c1,-3,1,0,1,i,1,/,/,/,/,/,
COc1cc(/C=C2/SC(=S)N(CC3CCCO3)C2=O)ccc1O (stereo unspecified),39*,58*,41*,-7,/,-6,41*,51*,65*,-4,75*,
CCN1C(=O)/C(=C\C=C2/C=CC=CN2CC)SC1=S,27*,53*,136*,4,/,-2,36*,55*,61*,23*,63*,
CCOc1cc(/C=C2\SC(=S)N(Nc3ccccc3)C2=O)ccc1O,34*,37*,32,-4,+,7,37*,50*,75*,9,61*,Rpn11 inh conf=72*;MMP-2 counter-1=24;Thrombin FP=79*
COc1ccc2c(c1)CCc1sc(NC(=O)c3ccco3)nc1-2,2,1,1,-4,i,-17,/,/,/,/,/,
O=C(OCc1cn([C@H]2CN(CC3CCCCC3)[C@@H](c3ccc(Cl)cc3)C[C@@H]2O)nn1)c1ccccc1,/,-3,-1,-5,i,-15,/,/,/,/,/,
CN1C(C(=O)Nc2cccc(O)c2)=CC(c2cccs2)=NS1(=O)=O,-5,-5,0,4,i,-2,/,/,/,/,/,
CC(=O)Nc1ccc2sccc2c1,0,-6,-3,4,i,-17,/,/,/,/,/,
Cc1cccc(N(C(=O)c2ccc(CN3CCOCC3)o2)C(C(=O)NC(C)(C)C)c2ccc(F)cc2)c1 (stereo unspecified),2,-6,3,2,i,0,/,/,/,/,/,
COc1ccc(NC(=O)C(c2ccnc3ccccc23)n2c(=O)c(-c3ccccc3)nc3ccccc32)cc1 (stereo unspecified),/,-1,0,/,/,/,/,/,/,/,/,
O=C1NN(c2cccc(Br)c2)C(=O)/C1=C\c1ccc(N2CCOCC2)cc1,0,8,-7,-3,i,0,/,/,/,/,/,
O=C(O)C(c1ccccc1)N1C(=O)/C(=C\c2ccc(-c3ccccc3Cl)o2)SC1=S (stereo unspecified),124*,92*,62,3,/,-3,128*,130*,-58,5,94*,
CC1=NN(c2ccccc2)C(=O)/C1=C\C=C1/N(C)c2ccccc2C1(C)C,74*,80*,109*,-1,/,-2,74*,84*,65*,1,71*,
COc1cc(/C=C2\SC(=S)N(NC(=O)c3cccnc3)C2=O)ccc1O,25*,39*,52*,4,/,1,34*,42*,65*,9,35*,
